Measurements: ChEMBL document CHEMBL4351026, “Antifungal activity, mode of action variability, and subcellular distribution of coumarin-based antifungal azoles” (Eur J Med Chem, 2019)
In brackets after ≈: the same amount, converted by molar mass. Activity calls are given as the source filed them. No cut-off for these calls is given here.

Assays:
[1] = system: Nakaseomyces glabratus; experiment: Antifungal activity against Candida glabrata ATCC 2001 assessed as reduction in fungal cell growth incubated for 24 hrs by MTT based broth double dilution method; type: functional; conditions: ATCC 2001, 24 h
In short: (§1)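 Broth double-dilution in Casitone broth. Starter cultures were grown 24 or 48 h at 37 °C, 5% CO₂, diluted 1:100, and added to serial two-fold dilutions at 64 to 0.007 µg/mL. Final inoculum was 5 x 10^4 to 5 x 10^5 CFU/mL; DMSO was 0.0012–1.3%. Plates were incubated at 37 °C, 5% CO₂, then MTT was added for 2 h. MIC followed CLSI M27-A3. Triplicates, two independent experiments.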

[2] = system: Nakaseomyces glabratus; experiment: Antifungal activity against Candida glabrata 192 assessed as reduction in fungal cell growth incubated for 24 hrs by MTT based broth double dilution method; type: functional; conditions: Nakaseomyces glabratus, 192, 24 h; in short: as §1
[3] = system: Candida albicans; experiment: Antifungal activity against Candida albicans SN152 assessed as reduction in fungal cell growth incubated for 24 hrs by MTT based broth double dilution method; type: functional; conditions: SN152, 24 h; in short: as §1
[4] = system: Nakaseomyces glabratus; experiment: Antifungal activity against Candida glabrata ATCC 66032 assessed as reduction in fungal cell growth incubated for 24 hrs by MTT based broth double dilution method; type: functional; conditions: ATCC 66032, 24 h; in short: as §1
[5] = system: Candida parapsilosis; experiment: Antifungal activity against Candida parapsilosis ATCC 22019 assessed as reduction in fungal cell growth incubated for 24 hrs by MTT based broth double dilution method; type: functional; conditions: Lodderomyces parapsilosis, ATCC 22019, 24 h; in short: as §1
[6] = system: Nakaseomyces glabratus; experiment: Antifungal activity against Candida glabrata ATCC 66032 assessed as reduction in fungal cell growth incubated for 48 hrs by MTT based broth double dilution method; type: functional; conditions: ATCC 66032, 48 h; in short: as §1
[7] = system: Candida albicans; experiment: Antifungal activity against Candida albicans SN152 assessed as reduction in fungal cell growth incubated for 48 hrs by MTT based broth double dilution method; type: functional; conditions: SN152, 48 h; in short: as §1
[8] = target: Cytochrome P450 3A4 (Homo sapiens, UniProt P08684); experiment: Inhibition of recombinant human CYP3A4 using Luciferin-PPXE as substrate preincubated for 10 mins followed by NADPH addition measured after 15 mins by luminometric method; type: ADME
Cytochrome P450 3A4, sequence (P08684 whole entry): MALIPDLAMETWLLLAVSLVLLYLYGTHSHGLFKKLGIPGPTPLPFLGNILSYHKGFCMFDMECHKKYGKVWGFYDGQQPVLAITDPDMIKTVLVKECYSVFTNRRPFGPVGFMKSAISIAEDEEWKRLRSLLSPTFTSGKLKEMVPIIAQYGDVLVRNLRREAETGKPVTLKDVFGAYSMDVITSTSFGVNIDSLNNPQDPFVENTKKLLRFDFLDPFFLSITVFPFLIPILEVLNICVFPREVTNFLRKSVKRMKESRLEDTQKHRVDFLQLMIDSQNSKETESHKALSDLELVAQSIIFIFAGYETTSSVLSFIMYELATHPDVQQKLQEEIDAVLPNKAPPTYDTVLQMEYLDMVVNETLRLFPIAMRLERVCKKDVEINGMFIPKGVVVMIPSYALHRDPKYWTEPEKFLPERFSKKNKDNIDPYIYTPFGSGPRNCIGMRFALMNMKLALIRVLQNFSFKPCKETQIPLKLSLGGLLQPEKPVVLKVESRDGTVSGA
In short: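 P450-Glo luminescent assay, Luciferin-PPXE substrate. Compound was mixed with membranes containing recombinant human CYP3A4; controls were vehicle with membranes lacking CYP3A4. After 10 min preincubation at 37 °C, NADPH regeneration reagent was added and the mixture kept 15 min at 37 °C. Luciferin detection reagent stopped the reaction; after 20 min at room temperature, luminescence was read. Duplicates.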

[9] = system: Candida parapsilosis; experiment: Antifungal activity against Candida parapsilosis ATCC 90018 assessed as reduction in fungal cell growth incubated for 24 hrs by MTT based broth double dilution method; type: functional; conditions: Lodderomyces parapsilosis, ATCC 90018, 24 h; in short: as §1
[10] = system: Candida albicans; experiment: Antifungal activity against Candida albicans ATCC 90028 assessed as reduction in fungal cell growth incubated for 24 hrs by MTT based broth double dilution method; type: functional; conditions: ATCC 90028, 24 h; in short: as §1
[11] = system: Nakaseomyces glabratus; experiment: Antifungal activity against Candida glabrata 192 assessed as reduction in fungal cell growth incubated for 48 hrs by MTT based broth double dilution method; type: functional; conditions: Nakaseomyces glabratus, 192, 48 h; in short: as §1
[12] = system: Candida albicans; experiment: Antifungal activity against ERG11/ERG3 knocked out Candida albicans SN152 assessed as zone of inhibition at 25 ug […] by disk diffusion method; type: functional, organism-based
[13] = system: Meyerozyma guilliermondii; experiment: Antifungal activity against Candida guilliermondii T-47 assessed as reduction in fungal cell growth incubated for 24 hrs by MTT based broth double dilution method; type: functional; conditions: T-47, 24 h; in short: as §1
[14] = system: Candida dubliniensis; experiment: Antifungal activity against Candida dubliniensis T-99 assessed as reduction in fungal cell growth incubated for 24 hrs by MTT based broth double dilution method; type: functional; conditions: T-99, 24 h; in short: as §1
[15] = system: Candida albicans; experiment: Antifungal activity against Candida albicans ATCC 90028 assessed as reduction in fungal cell growth incubated for 48 hrs by MTT based broth double dilution method; type: functional; conditions: ATCC 90028, 48 h; in short: as §1
[16] = system: Candida albicans; experiment: Antifungal activity against Candida albicans P-87 assessed as reduction in fungal cell growth incubated for 24 hrs by MTT based broth double dilution method; type: functional; conditions: P-87, 24 h; in short: as §1
[17] = system: Candida albicans; experiment: Antifungal activity against Candida albicans SN152 assessed as zone inhibition at 25 ug incubated for 24 hrs by disk diffusion method; type: functional, organism-based
In short: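 Strains were streaked on YPD agar and grown at 30 °C: 24 h for parental SN152, 48 h for the erg11ΔΔ erg3ΔΔ mutant. Colonies were suspended in PBS and adjusted to OD 0.02 (SN152) or 0.03 (mutant), then spread on Casitone plates. A 6-mm disk loaded with 25 µg compound was placed centrally. Plates were incubated at 30 °C and photographed after 24 h.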

[18] = system: HEK-293T; experiment: Cytotoxicity against human HEK293T cells assessed as reduction in cell viability at 5 to 50 uM incubated for 24 hrs by XTT assay; type: cell-based
In short: (§2)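 HEK-293T were grown in DMEM with 10% FBS; HepG2 in RPMI with 15% FBS; both at 37 °C, 5% CO₂. Cells (4000 HepG2 or 7000 HEK-293T per well) were seeded on poly-D-lysine wells. After 24 h the medium was renewed and compounds added at 5–50 µM from 1 mM stocks in 10% DMSO/0.3% Tween/PBS. After 24 h more, XTT was added for 2 h at 37 °C; absorbance was read at 475 nm against 660 nm reference.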

[19] = Cytotoxicity against human HEK293T cells assessed as reduction in cell viability at 5 to 50 uM incubated for 24 hrs by XTT assay relative to control; type: cell-based, HEK-293T; conditions: HEK293T cells, read-out: INH
In short: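 HEK-293T cells were grown in DMEM with 10% FBS, 1% NEAA, 1% pyruvate and pen-strep-nystatin at 37 °C and 5% CO2. 7000 cells/well were seeded on poly-D-lysine-coated wells. After 24 h the medium was renewed and compounds were added at 5–50 µM from 1 mM stocks in 10% DMSO/0.3% Tween/PBS. After 24 h, XTT was added for 2 h at 37 °C, with absorbance read at 475 nm (reference 660 nm).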

[20] = system: HepG2; experiment: Cytotoxicity against human HepG2 cells assessed as reduction in cell viability at 5 to 50 uM incubated for 24 hrs by XTT assay; type: cell-based; conditions: hepg2, 24 h; in short: as §2
[21] = Cytotoxicity against human HepG2 cells assessed as reduction in cell viability at 5 to 50 uM incubated for 24 hrs by XTT assay relative to control; type: cell-based; conditions: read-out: INH
In short: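 HepG2 cells were maintained in RPMI with 15% FBS, 1% NEAA, 1% pyruvate and pen-strep-nystatin at 37 °C and 5% CO2. 4000 cells/well were plated on poly-D-lysine coating and given fresh medium after 24 h. Compounds were dosed at 5–50 µM from 1 mM stocks in 10% DMSO/0.3% Tween/PBS and incubated 24 h. Viability was read by XTT (2 h, 37 °C) at 475 nm against 660 nm.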

| Structure (SMILES) | MIC [1] [mg/L] | MIC [2] [mg/L] | MIC [3] [mg/L] | MIC [4] [mg/L] | MIC [5] [mg/L] | MIC [6] [mg/L] | MIC [7] [mg/L] | MIC [9] [mg/L] | MIC [10] [mg/L] | MIC [11] [mg/L] | MIC [13] [mg/L] | MIC [14] [mg/L] | MIC [15] [mg/L] | MIC [16] [mg/L] | also measured |
| --- | --- | --- | --- | --- | --- | --- | --- | --- | --- | --- | --- | --- | --- | --- | --- |
| CCC(CC)Oc1ccc2cc(C(=O)NCC(O)(Cn3ccnc3)c3ccc(F)cc3F)c(=O)oc2c1 (racemic) | 4 (≈ 7.82 µM) | 1 (≈ 1.95 µM) | 0.03 (≈ 0.0586 µM) | 2 (≈ 3.91 µM) | 0.25 (≈ 0.489 µM) | 4 (≈ 7.82 µM) | 0.06 (≈ 0.117 µM) | 0.125 (≈ 0.244 µM) | 0.03 (≈ 0.0586 µM) | 2 (≈ 3.91 µM) | 0.125 (≈ 0.244 µM) | 0.25 (≈ 0.489 µM) | 0.06 (≈ 0.117 µM) | 0.015 (≈ 0.0293 µM) | IC50 [8]: 0.332 µM; inhibition zone (IZ) [12]: Active; inhibition zone (IZ) [17]: Active |
| O=C(NCC(O)(Cn1cncn1)c1ccc(F)cc1F)c1cc2ccccc2[nH]c1=O (racemic) | 64 (≈ 150 µM) | 16 (≈ 37.6 µM) | 0.5 (≈ 1.18 µM) | > 64 | 8 (≈ 18.8 µM) |  |  | 2 (≈ 4.7 µM) | 2 (≈ 4.7 µM) |  | 8 (≈ 18.8 µM) | 8 (≈ 18.8 µM) |  | 1 (≈ 2.35 µM) |  |
| CCC(C)n1ncn(-c2ccc(N3CCN(c4ccc(OCC5COC(Cn6cncn6)(c6ccc(Cl)cc6Cl)O5)cc4)CC3)cc2)c1=O (racemic) [ITRACONAZOLE] | 1 (≈ 1.42 µM) | 0.125 (≈ 0.177 µM) | 0.007 (≈ 0.00992 µM) | 1 (≈ 1.42 µM) | 0.03 (≈ 0.0425 µM) | > 64 | 0.007 (≈ 0.00992 µM) | 0.007 (≈ 0.00992 µM) | 0.007 (≈ 0.00992 µM) | 0.125 (≈ 0.177 µM) | 0.03 (≈ 0.0425 µM) | 0.06 (≈ 0.085 µM) | 0.007 (≈ 0.00992 µM) | 0.007 (≈ 0.00992 µM) |  |
| CC[C@@H]([C@H](C)O)n1ncn(-c2ccc(N3CCN(c4ccc(OC[C@@H]5CO[C@@](Cn6cncn6)(c6ccc(F)cc6F)C5)cc4)CC3)cc2)c1=O [POSACONAZOLE] | 1 (≈ 1.43 µM) | 0.125 (≈ 0.178 µM) | 0.007 (≈ 0.00999 µM) | 1 (≈ 1.43 µM) | 0.03 (≈ 0.0428 µM) | > 64 | 0.007 (≈ 0.00999 µM) | 0.015 (≈ 0.0214 µM) | 0.007 (≈ 0.00999 µM) | 0.125 (≈ 0.178 µM) | 0.03 (≈ 0.0428 µM) | 0.03 (≈ 0.0428 µM) | 0.007 (≈ 0.00999 µM) | 0.007 (≈ 0.00999 µM) | Activity [18]: Toxic; cytotoxicity at 24 h, up to 50 µM [19]: < 40%; Activity [20]: Toxic; cytotoxicity at 24 h, up to 50 µM [21]: < 40% |
| Clc1ccc(COC(Cn2ccnc2)c2ccc(Cl)cc2Cl)c(Cl)c1 (stereo not given) [MICONAZOLE] | 1 (≈ 2.4 µM) | 0.06 (≈ 0.144 µM) | 0.007 (≈ 0.0168 µM) | 2 (≈ 4.81 µM) | 0.003 (≈ 0.00721 µM) | 4 (≈ 9.61 µM) | 0.015 (≈ 0.036 µM) | 0.06 (≈ 0.144 µM) | 0.007 (≈ 0.0168 µM) | 0.125 (≈ 0.3 µM) | 0.06 (≈ 0.144 µM) | 0.06 (≈ 0.144 µM) | 0.015 (≈ 0.036 µM) | 0.007 (≈ 0.0168 µM) | inhibition zone (IZ) [12]: Active; inhibition zone (IZ) [17]: Active |
| O=C(NCC(O)(Cn1cncn1)c1ccc(F)cc1F)c1cc2ccc(Cl)cc2[nH]c1=O (racemic) | > 64 | 16 (≈ 34.8 µM) | 0.5 (≈ 1.09 µM) | 64 (≈ 139 µM) | 8 (≈ 17.4 µM) |  |  | 1 (≈ 2.17 µM) | 1 (≈ 2.17 µM) |  | 8 (≈ 17.4 µM) | 8 (≈ 17.4 µM) |  | 1 (≈ 2.17 µM) |  |
| COc1ccc2cc(C(=O)NCC(O)(Cn3cncn3)c3ccc(F)cc3F)c(=O)oc2c1 (racemic) | 8 (≈ 17.5 µM) | 4 (≈ 8.76 µM) | 0.5 (≈ 1.1 µM) | 32 (≈ 70.1 µM) | 2 (≈ 4.38 µM) |  |  | 0.25 (≈ 0.548 µM) | 0.25 (≈ 0.548 µM) |  | 1 (≈ 2.19 µM) | 4 (≈ 8.76 µM) |  | 0.125 (≈ 0.274 µM) |  |
